# Test results published in PubChem BioAssay AID373 (The Scripps Research Institute Molecular Screening Center, 2006).
# The campaign covered roughly 60,000 compounds. About 60 (0.1%) were called active.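 The calls were made as follows: active = activation above the screen-wide mean plus 3 SD (cut at about 4.5% in these data, passing the limit was not always enough); inactive = the rest, inconclusive results apart.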 This excerpt belongs to a sample that is enriched for actives.
# Molecular target: Sphingosine 1-phosphate receptor 3 (Homo sapiens) (UniProt Q99500)
# Assay: human S1P3 receptor agonists, primary screen, cell-based, primary and confirmation, NFAT-BLA reporter (AID 373)
# Procedure, shortened: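 Assay system: stable CHO line with human S1P3, Gα16, NFAT-BLA reporter; Detection: FRET β-lactamase substrate fluorescence, excitation 405 nm, 460/535 nm emission ratio, background-subtracted; Read-out: percent activation versus median 1 µM S1P response, basal-subtracted, per plate; Incubation: cells plated overnight, compound 4 h 37 °C, substrate 2 h RT.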
# [1] = S1P3 NFAT-BLA reporter cells, agonism, FRET ratio, at 4.5 µM, stronger effect = higher value, relative to 1 µM S1P, basal subtracted
# [2] = S1P3 NFAT-BLA reporter cells, agonism, FRET ratio; at 4.5 µM; stronger effect = higher value; relative to 1 µM S1P, basal subtracted
# [3] = S1P3 NFAT-BLA reporter cells, agonism, FRET ratio; measured here: confirmation screen, triplicate average; at 4.5 µM; stronger effect = higher value; relative to 1 µM S1P, basal subtracted
# Chain of Sphingosine 1-phosphate receptor 3 (Homo sapiens) (Q99500 whole entry, looked up): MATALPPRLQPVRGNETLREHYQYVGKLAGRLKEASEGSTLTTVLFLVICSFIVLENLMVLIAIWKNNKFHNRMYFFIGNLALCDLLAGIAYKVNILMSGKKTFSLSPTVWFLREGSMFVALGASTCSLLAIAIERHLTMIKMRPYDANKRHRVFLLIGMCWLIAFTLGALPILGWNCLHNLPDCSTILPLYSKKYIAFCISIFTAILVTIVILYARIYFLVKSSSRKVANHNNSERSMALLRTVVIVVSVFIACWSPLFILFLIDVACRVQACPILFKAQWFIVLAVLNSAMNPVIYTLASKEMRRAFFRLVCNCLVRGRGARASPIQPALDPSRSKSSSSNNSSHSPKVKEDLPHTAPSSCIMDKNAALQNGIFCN
structure (smiles),measurement,setting,value
CCCc1[nH]nc2c1C(c1ccc(OC)c(Cn3nc(C)c(Br)c3C)c1)C(C#N)=C(N)O2 (stereo not given),activation,[1],-0.7% (inactive)
O=C(CN1CCOc2ccccc21)N1CCC(Cc2ccccc2)CC1,activation,[1],-0.9% (inactive)
Cc1cc(=O)[nH]c(SCC(N)=O)c1C#N,activation,[1],-1% (inactive)
CCc1nc2ccccc2n(CCOCCOCCn2c(=O)c(CC)nc3ccccc32)c1=O,activation,[1],1.3% (inactive)
O=C(CC1OC(=O)c2ccccc21)NC1CCCCC1 (stereo not given),activation,[1],-0.8% (inactive)
O=C(O)CCN1C(=O)CC2(CCCCC2)C1=O,activation,[1],-0.4% (inactive)
CCn1cc(NC(=O)Nc2ccc(OC)c(OC)c2)c(C(N)=O)n1,activation,[1],-0.9% (inactive)
C=CCn1c(=O)c2ccccc2n2c(SCC(=O)N3CCCc4ccccc43)nnc12,activation,[1],-2.3% (inactive)
OC(COc1ccc2ccccc2c1)CN1CCOCC1 (stereo not given),activation,[1],0.6% (inactive)
Cc1ccc2nc(-c3ccccc3)cc(C(=O)O)c2c1,activation,[1],0.7% (inactive)
Cc1cccc(NC(=O)C2CCCN2S(=O)(=O)c2ccc(F)cc2)c1C (stereo not given),activation,[1],-1.1% (inactive)
Cc1nc(Nc2ccc3c(c2)OCCO3)c2nnn(Cc3ccccc3Cl)c2n1,activation,[1],-1.2% (inactive)
COc1ccccc1N=C1SC(C)CN1C(=O)C1CCC1 (stereo not given),activation,[1],0.5% (inactive)
O=S(=O)(NCc1ccccn1)c1ccc(F)cc1,activation,[1],-1.2% (inactive)
COCCn1c(C)cc(C(=O)CSc2ncnc3sc4c(c23)CCC4)c1C,activation,[1],-1% (inactive)
Cc1cc(C)n(-c2nc(SCC(=O)N3CCCC3)c3c4c(sc3n2)CCCC4)n1,activation,[1],0% (inactive)
COCCNc1nc(-n2nc(C)cc2C)nc2sc3c(c12)CCCC3,activation,[2],18.4% (active)
same,activation,[3],25.3%
CC1=CC(C)(C)N(C(=O)CSc2nccn2C)c2cc(C)ccc21,activation,[1],0.7% (inactive)
O=C(CCSCCc1ccccn1)Nc1nccs1,activation,[1],-0.7% (inactive)
COc1ccc(-c2nnc(SCC(=O)NC3CCCCC3)o2)cc1OC,activation,[1],-0.8% (inactive)
CCOC(=O)Cn1c(=O)oc2cc(S(=O)(=O)N(C)Cc3ccco3)ccc21,activation,[1],0.3% (inactive)
O=C(CN1C(=O)C2C3C=CC(C3)C2C1=O)NCCc1ccccc1Cl (stereo not given),activation,[1],0.1% (inactive)
CCOC(=O)C(C)Oc1cccc2c(=O)n(CC(=O)N3CCc4ccccc43)ccc12 (stereo not given),activation,[1],-1.6% (inactive)
Cc1cc(Nc2cccc(C)c2C)n2ncnc2n1,activation,[1],-1.3% (inactive)
COCCOC(=O)C1=C(C)NC(=O)NC1c1ccc(Cl)cc1 (stereo not given),activation,[1],-2.2% (inactive)
O=C(Cn1cnc2c(nnn2-c2ccccc2)c1=O)N1CCC(Cc2ccccc2)CC1,activation,[1],-1.2% (inactive)
COC(=O)c1ccc(OC(=O)c2nn(C)cc2Cl)c(OC)c1,activation,[1],-1% (inactive)
COc1ccc(-c2nnc(SC(=O)N3c4ccccc4Sc4ccccc43)o2)cc1,activation,[1],-1.5% (inactive)
CC1(C)CCCC2=C1CC1C(=O)N(c3ccccc3)C(=O)C1C2 (stereo not given),activation,[1],-0.8% (inactive)
C=CCNC(=O)CCCOc1cccc(C)c1,activation,[1],0.2% (inactive)
O=C(CCOc1ccccc1)NCc1ccccc1,activation,[1],0.1% (inactive)
O=C(CCC(=O)OCC(F)(F)C(F)F)NCc1ccccc1,activation,[1],-0.2% (inactive)
COc1c(Br)cc2c(C)c(C(=O)N3CCOCC3)oc2c1Br,activation,[1],1.5% (inactive)
CCCN(CCC)C(=O)C1c2ccccc2Oc2ccccc21,activation,[1],-1.3% (inactive)
COc1ccccc1CNC(=O)CCCNS(=O)(=O)c1cccc2nsnc12,activation,[1],1.2% (inactive)
COCCNC(=O)Cn1cc2c(n1)CCCCC2,activation,[1],-0.2% (inactive)
CC(NC(=O)c1cc(-c2ccccc2)on1)c1ccccc1 (stereo not given),activation,[1],-1.3% (inactive)
O=C(Nc1ccc2c(c1)nc1n2CCCCC1)c1cc(S(=O)(=O)N2CCOCC2)ccc1Cl,activation,[1],-0.4% (inactive)
C=C(C)c1cccc(C(C)(C)NC(=O)N2CCN(c3ncccn3)CC2)c1,activation,[1],-0.9% (inactive)
CC(C)C(=O)Nc1c(C(=O)c2ccc(F)cc2)oc2ccccc12,activation,[1],-0.2% (inactive)
O=C(CN1CCOCC1)N1CCCc2c1c(=O)oc1ccc(OCc3ccccc3)cc21,activation,[1],-1% (inactive)
COCCOC(=O)C1=C(C)N=c2s/c(=C\c3cccs3)c(=O)n2C1c1cccs1 (stereo not given),activation,[1],-2% (inactive)
CC1(C)CC(=O)c2cc(OCC(=O)NCC3CCCO3)ccc2O1 (stereo not given),activation,[1],-0.8% (inactive)
CN(CCc1ccccn1)S(=O)(=O)c1ccc2c3c(cccc13)C(=O)N2,activation,[1],0.3% (inactive)
CC(=O)N1CC2(C)CN(C(C)=O)CC(C)(C1)C2=O,activation,[1],0% (inactive)
Cc1ccc2c(c1)sc1ncc(NC(=O)c3ccccc3)c(=O)n12,activation,[1],-1.1% (inactive)
O=C(NCCc1ccco1)c1nn(Cc2ccccc2)c(=O)c2ccccc12,activation,[1],0.7% (inactive)
Cc1ccnc(N2C(=O)c3ccccc3C2Nc2ccc3c(c2)OCCO3)c1 (stereo not given),activation,[1],0.3% (inactive)
COc1ccc(OC)c(NC(=O)CSc2nc3cccnc3n2C)c1,activation,[1],0.2% (inactive)
COc1ccc(Cn2c(=O)sc3ccccc32)cc1OC,activation,[1],-0.4% (inactive)
O=C(NC(c1ccccc1)c1ccccc1)N1CCN(CCO)CC1,activation,[1],0.8% (inactive)
CC(C)Cn1c(N)c(C(=O)NCc2cccs2)c2nc3ccccc3nc21,activation,[2],8.2% (active)
same,activation,[3],5.4%
C=CCn1c(N)c(S(=O)(=O)c2cccs2)c2nc3ccccc3nc21,activation,[1],-0.5% (inactive)
C=CCn1c(N)c(C(=O)OCC(C)C)c2nc3ccccc3nc21,activation,[1],0.4% (inactive)
CCCOC(=O)CC1C(=O)NCCN1Cc1ccc(F)cc1 (stereo not given),activation,[1],0.3% (inactive)
COc1cc(OC)cc(C(=O)Nc2ncc3c(n2)CC(C)(C)CC3=O)c1,activation,[1],-1.1% (inactive)
CN1CCN(C(=O)c2ccc(NS(=O)(=O)c3ccccc3)cc2)CC1,activation,[1],-0.2% (inactive)
CCOc1cc(C(=O)N2CCc3cc(OC)c(OC)cc3C2)ccc1OC(F)F,activation,[1],-0.2% (inactive)
COc1ccc(S(=O)(=O)N2CCN(C(=O)c3cccs3)CC2)cc1OC,activation,[1],0% (inactive)
Cc1c2cnn(-c3ccccc3)c(=O)c2c(C)n1CCCC(=O)N1CCN(C)CC1,activation,[1],-1.3% (inactive)
COc1ccc(C(=O)OCC(=O)c2ccc(C)c(S(=O)(=O)N3CCOCC3)c2)cc1OC,activation,[1],-1% (inactive)
CC1(C)CC(CCC(=O)Nc2ccccc2Cl)C(=O)O1 (stereo not given),activation,[1],-0.9% (inactive)
Cc1ccccc1-n1c(SCC(=O)NCc2cccs2)nnc1-c1ccncc1,activation,[1],0.9% (inactive)
CC1(C)Oc2ccc(C(=O)N3CCOCC3)cc2N(CC(=O)Nc2ccccc2)C1=O,activation,[1],-0.1% (inactive)
CCCCc1nc2c(=O)[nH]c3ccccc3c2o1,activation,[1],-0.4% (inactive)
C=CCn1c(C2CC(=O)N(c3ccc(C)cc3)C2)nc2ccccc21 (stereo not given),activation,[1],-2.5% (inactive)
O=C(COc1ccccc1)N1CCc2ccccc2C1,activation,[1],0.4% (inactive)
CC(=O)CSc1nnc(CSc2ncccn2)n1C1CCCCC1,activation,[1],-0.6% (inactive)
CC1(C)CC(=O)C(C2=NC(C)(C)Cc3ccccc32)=C(O)C1,activation,[1],-2% (inactive)
CC(C)C(=O)Nc1cccc(C(=O)Nc2ccc3c(c2)OCO3)c1,activation,[1],-1.2% (inactive)
COc1ccc(OC)c2c1sc(=NC(=O)CN1C(=O)CCC1=O)n2C,activation,[1],-2.3% (inactive)
OCc1nc(CO)n(Cc2ccccc2)n1,activation,[1],-1% (inactive)
COc1ccc(N2C(=O)CN=C2Nc2cccc(C)c2C)cc1OC,activation,[1],0.2% (inactive)
CCCc1nnc(NC(=O)CN2C(=O)c3ccccc3S2(=O)=O)s1,activation,[1],-1% (inactive)
CCOC(=O)c1sc(/N=C/Nc2nc(C)c(C(=O)OCC)s2)nc1C,activation,[1],-1.5% (inactive)
N#CCCN(CCC#N)c1nnc(-c2ccccc2)s1,activation,[1],-0.2% (inactive)
CCOC(=O)C1C(=O)C=C(c2ccc(OC)cc2)CC1c1ccco1 (stereo not given),activation,[1],-1.9% (inactive)
Cc1nc(SC(C)C)[nH]c(=O)c1Cc1ccccc1,activation,[1],0.1% (inactive)
CCCc1cc(=O)oc2c(C)c(O)c(CN3CCCCC3)cc12,activation,[1],-2.1% (inactive)
CCC(=O)Nc1ccccc1C(=O)N1CCN(Cc2ccccc2)CC1,activation,[1],-1.1% (inactive)
NS(=O)(=O)c1ccc(NS(=O)(=O)/C=C/c2ccccc2)cc1,activation,[1],1.3% (inactive)
Cc1occc1C(=O)Nc1cccc(Cn2cccn2)c1,activation,[1],-0.4% (inactive)
COc1ncnc2sc3c(c12)CCCC3,activation,[1],-0.3% (inactive)
COc1ccc(C)cc1S(=O)(=O)NC1CCCCC1,activation,[1],-0.3% (inactive)
CCOc1cccc(/C(O)=C2/C(=O)C(=O)N(CCOC)C2c2ccncc2)c1 (stereo not given),activation,[1],-1.3% (inactive)
CCOC(=O)c1sc(NC(=O)C(CC)Sc2nccn2C)nc1C (stereo not given),activation,[1],-1.7% (inactive)
Cc1cccc(NC(=O)CN2CCCN(S(=O)(=O)c3ccc(Br)s3)CC2)c1,activation,[1],-1.4% (inactive)
CCOC(=O)c1cc(-c2nnc(-c3cc(OC)c(OC)c(OC)c3)o2)c(C)nc1C,activation,[1],-1.5% (inactive)
CCOC(=O)c1c(C(C#N)C#N)cc(C)nc1C,activation,[1],-3.8% (inactive)
O=C(Cn1nnc(-c2ccccc2)n1)NCc1ccccc1,activation,[1],-0.5% (inactive)
Cc1cc(C)nc(SCc2nnc(SCC(=O)Nc3ncc(C)s3)n2Cc2ccco2)n1,activation,[1],0% (inactive)
CCn1ncc(C2=NOC(C(=O)Nc3ccccc3C(=O)OC)C2)c1C (stereo not given),activation,[1],-0.6% (inactive)
CC1Cc2cc(/C(O)=C3\C(=O)C(=O)N(CCN4CCOCC4)C3c3ccccc3F)ccc2O1 (stereo not given),activation,[1],0.5% (inactive)
CC1CN(C(=O)CN2C(=O)NC(C)(c3ccccc3)C2=O)CC(C)O1 (stereo not given),activation,[1],1.6% (inactive)
O=C1NC(Nc2nc3ccccc3s2)(C(F)(F)F)C(=O)N1C1CCCCC1 (stereo not given),activation,[1],-0.5% (inactive)
Cc1nc(SCC(=O)Nc2cc(C)on2)c2c3c(sc2n1)CCCC3,activation,[1],-0.8% (inactive)
CCOc1ccc(NC(=O)N(CCC(C)C)C(C)c2ccco2)cc1 (stereo not given),activation,[1],-0.3% (inactive)
Cc1cc(=O)n(C)c(=O)n1CCCNc1ccccc1,activation,[1],-0.2% (inactive)
